# High-throughput results from PubChem BioAssay.
# OX1R antag-1: human HCRTR1 antagonism; inhibition, % at 5 µM; 330,000 compounds, 0.43% hits; O43613; CHO/OX1R cells, Fluo-8 calcium fluorescence, orexin A;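 active = inhibition above its plate's threshold, mean inhibition of all tested compounds on the plate plus 3 SD, cut at about 37% in these data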;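 note: 0% = orexin A challenge wells and 100% = SB-334867-A antagonist wells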
# Target sequence (O43613 whole entry, looked up): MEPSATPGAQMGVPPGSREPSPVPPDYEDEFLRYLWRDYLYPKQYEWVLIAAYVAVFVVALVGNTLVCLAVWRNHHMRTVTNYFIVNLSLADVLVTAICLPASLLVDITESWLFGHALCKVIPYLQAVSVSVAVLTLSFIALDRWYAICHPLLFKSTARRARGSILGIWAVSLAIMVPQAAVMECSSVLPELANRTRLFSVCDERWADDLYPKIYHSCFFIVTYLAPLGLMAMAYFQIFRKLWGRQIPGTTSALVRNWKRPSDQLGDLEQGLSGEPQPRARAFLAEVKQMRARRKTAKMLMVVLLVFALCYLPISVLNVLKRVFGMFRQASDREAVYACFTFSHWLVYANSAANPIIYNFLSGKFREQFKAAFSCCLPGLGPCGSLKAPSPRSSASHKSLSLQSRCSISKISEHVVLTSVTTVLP
# CHO parental Ca: counter-screen: ATP calcium response change in parental CHO cells | 330,000 compounds, 0.63% hits | parental CHO-K1, ATP-induced calcium, Fluo-8 fluorescence | AID 463079 | inhibition, % at 5.6 µM;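 active = inhibition above that plate's mean sample inhibition plus 3 SD, cut at about 26% in these data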;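 note: 0% = ATP-challenged DMSO wells and 100% = DMSO wells without ATP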
#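 Measured by: calcium-sensitive Fluo-8 fluorescence / Test system: CHO parental line / Controls: ATP-challenged DMSO wells low, unchallenged DMSO wells high / Measure: % inhibition / Compound: single nominal dose of 5.6 µM per compound / Replicates: single well per compound, no replicates / Reagent: ATP as calcium-mobilizing challenge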
# MPTP inh: inhibitors of mitochondrial permeability transition pore; 360,000 compounds, 1.4% hits; isolated mouse mitochondria, Ca2+ swelling absorbance, 30 min; inhibition, % at 10 µM; AID 602449;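 active = inhibition of 50% or more, scaled per plate between neutral and stimulator controls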;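 note: 0% = DMSO wells given calcium and 100% = 1 mM EGTA wells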
# OX1R antag-2: antagonists of human orexin 1 receptor (OX1R). OX1R-expressing cells, FRET antagonist read-out. O43613. inhibition, % at 6.6 µM. 330,000 compounds, 1.8% hits; in the data active = inhibition mostly above about 38%, no sharp cut-off; inactive = mostly below about 40%;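 note: 0% = agonist challenge alone and 100% = reference antagonist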
# GPR7 antagonist: human neuropeptides B/W receptor 1 antagonism; P48145; GPR7-expressing cells, fluorescence antagonist assay; inhibition, % at 4.4 µM; 290,000 compounds, 1.1% hits; in the data active = inhibition above about 16%, passing the limit was not always enough;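 note: cells stimulated with the agonist NPW; 0% = agonist with vehicle and 100% = vehicle without agonist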
# Target sequence (P48145 whole entry, looked up): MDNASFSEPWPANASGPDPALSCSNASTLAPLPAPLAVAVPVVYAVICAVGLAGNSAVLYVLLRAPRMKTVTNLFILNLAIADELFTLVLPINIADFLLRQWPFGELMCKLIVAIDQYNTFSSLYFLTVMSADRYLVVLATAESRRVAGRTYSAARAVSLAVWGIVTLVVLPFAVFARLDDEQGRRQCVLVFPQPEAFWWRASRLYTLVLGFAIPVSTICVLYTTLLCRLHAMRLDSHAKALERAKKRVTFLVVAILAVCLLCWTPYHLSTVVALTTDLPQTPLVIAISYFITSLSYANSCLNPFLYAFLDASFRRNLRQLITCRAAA
# GPR7 antag conf: confirmation of human GPR7 antagonists | shares compounds with GPR7 antagonist | GPR7-expressing cells, calcium fluorescence antagonist mode | inhibition, % at 4.4 µM | 2,400 compounds, 52% hits | AID 1952; in the data active = inhibition above about 24%;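 note: stimulated with the GPR7 agonist NPW; 0% = agonist plus vehicle and 100% = vehicle alone without agonist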
# MCHR1 antagonist: MCHR1 (human) antagonism in GPR7 counter-screen; inhibition, % at 4.4 µM; shares compounds with GPR7 antagonist; 2,400 compounds, 62% hits; MCHR1-expressing cells, fluorescence antagonist assay; AID 2148;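 note: 0% = vehicle with agonist and 100% = vehicle without agonist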
# OX1R Ca confirm: confirmation of human orexin 1 receptor antagonists | CHO/OX1R cells, orexin A calcium Fluo-8 fluorescence | inhibition, % at 5 µM | shares compounds with OX1R antag-1 | 1,100 compounds, 38% hits | AID 492963; in the data active = inhibition above about 29%;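 note: 0% = agonist challenge alone and 100% = reference antagonist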
# CHO Ca counter: counter-screen for OX1R antagonists: effect in parental CHO cells; parental CHO-K1, ATP-induced calcium, Fluo-8 fluorescence; inhibition, % at 5.6 µM; 1,100 compounds, 9.3% hits; shares compounds with OX1R antag-1; AID 492965;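 active = inhibition above a per-plate limit, the mean inhibition of that plate's test compounds plus 3 SD, cut at about 25% in these data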;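 note: 0% = ATP challenge with DMSO and 100% = DMSO without ATP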
# Rh123 counter: mitochondrial membrane potential, counter-screen; AID 624504; isolated mitochondria, Rhodamine 123 fluorescence; shares compounds with MPTP inh; inhibition, % at 10 µM; 5,000 compounds, 78% hits;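 note: 0% = DMSO vehicle and 100% = positive control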
# MPTP swell DR: dose response confirmation of mitochondrial permeability transition pore inhibitors. shares compounds with MPTP inh. IC50, µM. 780 compounds, 58% hits. isolated mitochondria swelling, absorbance; in the data active = IC50 below about 20 µM
# MPTP cs DR: active in counter-screen for permeability transition pore inhibitors; isolated mitochondria counterscreen, fluorescence read-out; IC50, µM; shares compounds with MPTP inh; 780 compounds, 49% hits; AID 651564; in the data active = IC50 below about 80 µM
# An asterisk follows results filed as active; . = no result shown. Shown are actives, neighbours in structure and some others; about 3.8% of the full set was active somewhere. Cut-off read from the data, not from the text of the source, unless noted: active = inhibition above about 22%; inactive = the rest.
SMILES,OX1R antag-1,CHO parental Ca,MPTP inh,OX1R antag-2,GPR7 antagonist,GPR7 antag conf,MCHR1 antagonist,Rh123 counter,others
Cc1ccc(S(=O)(=O)N2CCOCC2)cc1NC(=O)c1cc([N+](=O)[O-])ccc1N1CCOCC1,-36.5,-2.8,-1.0,46.5,.,.,.,.,
N=C(N)SCc1cn(-c2ccccc2)nc1-c1ccc(Br)cc1,.,.,76.4*,.,25.8*,63.1*,89.2*,-10.0,
COc1cccc(CN2C(=O)C(C)N(C(=O)c3c(F)cccc3F)c3ccccc32)c1 (configuration not stated),33.4,21.9,-0.6,26.2,0.6,.,.,.,OX1R Ca confirm=-1.9;CHO Ca counter=-3.5
CCOc1cc(NC(=O)c2cccs2)c(OCC)cc1NC(=O)CCC(=O)NCCN1CCOCC1,-45.6,-3.5,-0.6,11.2,-21.8,.,.,.,
CC(=O)NC(Cc1c[nH]c2ccccc12)C(=O)NCCc1ccccn1 (configuration not stated),-4.8,4.7,-2.4,1.9,2.7,.,.,.,
O=C(Nc1ccc(Cl)c(Cl)c1)Nc1ccon1,11.4,13.0,69.1*,-1.2,35.2*,34.8*,65.1*,103.0*,
O=C(Nc1ccc(Br)cc1)Nc1ccccc1F,-5.6,5.3,80.5*,26.4,28.2*,59.1*,65.4*,90.2*,
Cc1ccc(NC(=S)NCCN(C2CCCCC2)C2CCCC2)cc1C,-23.9,-11.4,3.9,11.1,20.8,.,.,.,
O=C(Nc1ccccc1)Nc1ccc(Br)c(Cl)c1,12.6,28.8*,78.8*,54.7,28.9*,49.5*,56.6*,85.2*,
Cn1c(C(=O)NCCN2CCOCC2)cc2c(=O)n3ccccc3nc21,-6.7,-5.4,0.1,25.2,-4.9,.,.,.,
COc1ccc(CN(C)Cc2nc(Cc3cccc(F)c3)no2)c2cccnc12,19.1,24.8,72.9*,25.5,29.8*,21.5,42.9*,82.9*,
Cc1cc(OCC(=O)Nc2ccncc2)ccc1Br,47.6*,40.9*,58.9*,49.1,23.1*,36.3*,49.9*,111.4*,
CN(C)CCNS(=O)(=O)c1ccc(N2CCN(c3ccc(F)cc3)CC2)c([N+](=O)[O-])c1,-8.4,4.6,50.5*,22.7,23.0*,36.2*,32.3*,-5.4,MPTP swell DR=7.13*;MPTP cs DR=20.3*
Cc1nnsc1C(=O)N/N=C/c1c(F)cccc1Cl,-14.9,-2.9,-1.0,10.5,-9.2,.,.,.,
Cc1ccccc1NC(=O)Nc1ccc(C(F)(F)F)cc1,-0.3,24.7,79.5*,33.4,54.5*,69.0*,52.4*,87.0*,
Cc1ccnc(NC(=O)c2cc3ccccc3oc2=O)c1,-14.7,-9.6,-0.1,16.9,7.2,.,.,.,
Cc1cc(C(=O)N[C@H](c2ccccc2)[C@@]2(C)C[C@@H]2[C@@H](C)C(=O)Nc2ccc3ccccc3c2)n(C)n1,41.1,-2.4,4.4,51.7,9.4,.,.,.,OX1R Ca confirm=11.9;CHO Ca counter=-11.1
CC(=O)c1ccc(NC(=S)NC(C)c2ccc(Cl)cc2Cl)cc1 (configuration not stated),72.5*,64.4*,95.3*,10.5,43.6*,60.8*,73.2*,68.8*,
CC1=NN(C(C#N)c2c(C)nn(Cc3ccccc3)c2C)C(C)(C)C1 (configuration not stated),-22.9,-7.1,-0.3,15.0,-8.8,.,.,.,
C[C@@H]1COc2cc(N3CC[C@H](O)C3)ccc2S(=O)(=O)N1,.,.,0.4,.,.,.,.,.,
O=C(Nc1ccc(OC(F)F)c(Cl)c1)Nc1ccc2c(c1)OCO2,45.1*,36.5*,92.0*,44.1,26.5*,12.5,56.4*,88.2*,
CCCCN1C(=O)C(CC(=O)NC2CCCC2)CC(C(=O)N2CCCCCC2)=C1C (configuration not stated),.,.,0.5,.,.,.,.,.,
Cc1ccc(-c2nn(-c3ccccc3)cc2CNCc2ccccc2)cc1,7.5,-4.9,95.7*,13.3,23.5*,41.1*,52.9*,-3.1,MPTP swell DR=4.71*;MPTP cs DR=30.5*
COc1ccc(NC(=O)Nc2cccc([N+](=O)[O-])c2)cc1Cl,29.1,5.5,94.2*,73.8*,34.7*,37.8*,59.4*,80.2*,
O=C(COc1ccc(Cl)cc1)Nc1ccc(Cc2ccncc2)cc1,-1.8,13.7,75.3*,29.4,27.9*,32.3*,49.1*,71.9*,
SMILES,OX1R antag-1,CHO parental Ca,MPTP inh,OX1R antag-2,GPR7 antagonist,GPR7 antag conf,MCHR1 antagonist,Rh123 counter,others
COc1ccc(NC(=O)COc2ccccc2Cc2ccccc2)cc1S(N)(=O)=O,26.7,12.7,2.0,25.6,42.0*,45.1*,57.3*,.,OX1R Ca confirm=19.2;CHO Ca counter=14.6
CC(C)(C)c1cc(C(=O)Nc2ccc(F)cc2)n(Cc2ccc(F)cc2)n1,-2.4,0.7,80.3*,54.6,22.7*,2.5,56.2*,87.1*,
Cc1ccc(-c2nn(-c3ccccc3)cc2CO)cc1,-24.4,-8.7,-0.1,0.9,9.1,.,.,.,
CCOC(=O)N1CCN(C(=O)c2ccc3c(c2)NC(=O)C(N2CCOCC2)S3)CC1 (configuration not stated),28.2,5.9,-6.0,9.2,-8.2,.,.,.,OX1R Ca confirm=3.8;CHO Ca counter=-0.8
NS(=O)(=O)c1ccc(NC(=O)c2ccc(S(=O)(=O)N3CCc4ccccc43)cc2)cc1,15.5,12.4,0.8,4.5,0.3,.,.,.,
CN(Cc1ccc(F)cc1)C(=O)C(Cc1ccccc1)NC(=O)c1ccccc1 (configuration not stated),-19.6,-24.0,-1.0,41.3,.,.,.,.,
CCOC(=O)C(C)On1c(-c2ccc(Cl)cc2)nc2ccc([N+](=O)[O-])cc21 (configuration not stated),9.1,-6.4,89.4*,37.2,26.4*,34.5*,51.5*,108.4*,
CNC[C@@H](Cc1ccccc1)NC[C@@H](CC1CCCCC1)NCCCc1ccccc1,-6.3,8.2,71.9*,13.5,64.7*,81.8*,93.0*,-17.4,
O=C(NCC1CCCO1)c1ccc(NC(=O)c2ccc([N+](=O)[O-])cc2)cc1 (configuration not stated),-10.7,9.9,0.4,34.2,-9.1,.,.,.,
O=C1CCCc2[nH]c3cccc(/C(=C/c4ccccc4)c4ccccc4)c3c21,38.9,4.4,-1.5,47.7,-7.1,.,.,.,OX1R Ca confirm=19.1;CHO Ca counter=0.5
CC(=Nc1ccccc1O)c1sc2ccccc2c1O,34.1,24.1,21.8,30.3,-2.5,.,.,.,OX1R Ca confirm=10.7;CHO Ca counter=0.1
CCOC(=O)c1cn(-c2c(Cl)cccc2Cl)c2cc(Cl)c([N+](=O)[O-])cc2c1=O,-24.8,-9.7,1.6,52.3,-7.4,.,.,.,
